CHRM1 agonist: activates human CHRM1 receptor; P11229; CHO-K1 hM1, Fluo-8 calcium fluorescence, agonist mode; 0% DMSO, 100% acetylcholine EC100; activation, % at 3 µM; 360,000 compounds, 0.33% hits;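 active means activation above the run's mean compound activation plus 3 SD, cut at about 16% in these data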;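 further: peak over basal fluorescence ratio within a 140 s kinetic read after compound addition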
Target sequence (P11229 whole entry, looked up): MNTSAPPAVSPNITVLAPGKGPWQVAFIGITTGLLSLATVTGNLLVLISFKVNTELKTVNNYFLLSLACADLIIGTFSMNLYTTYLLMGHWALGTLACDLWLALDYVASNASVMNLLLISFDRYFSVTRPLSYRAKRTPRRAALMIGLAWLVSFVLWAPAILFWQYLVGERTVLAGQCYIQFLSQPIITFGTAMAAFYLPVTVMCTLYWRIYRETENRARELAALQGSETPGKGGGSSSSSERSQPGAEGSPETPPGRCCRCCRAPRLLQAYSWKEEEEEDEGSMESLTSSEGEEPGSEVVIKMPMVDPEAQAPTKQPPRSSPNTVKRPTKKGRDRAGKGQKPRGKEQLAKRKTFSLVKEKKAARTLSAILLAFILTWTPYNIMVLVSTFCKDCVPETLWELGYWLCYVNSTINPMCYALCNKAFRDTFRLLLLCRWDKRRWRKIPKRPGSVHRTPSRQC
TAAR1 antagonist: antagonists of human TAAR1. CHO RD-HGA16 TAAR1, Fluo-8 calcium fluorescence, antagonist. AID 624466. inhibition, % at 3 µM. Q96RJ0. 360,000 compounds, 1.5% hits;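 active means inhibition above a per-plate cutoff, the mean inhibition of test compounds on that plate plus 3 SD, cut at about 49% in these data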;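 further: 0% = DMSO plus EC80 beta-PEA response and 100% = DMSO alone without agonist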
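Test system: CHO RD-HGA16 cells bearing hTAAR1 | Reagent: β-PEA, EC80 | Compound dosing: 3 µM, single point | Schedule: Dye loading 75 min at 37 °C, then 30 min room temperature | Signal: Calcium fluorescence with Fluo-8 | Evaluation: Percent inhibition of PEA-evoked calcium signal, max/basal emission ratio | Control set: DMSO-only wells and EC80 β-PEA-stimulated wells | Repeats: Singlicate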
CHRM1 antagonist: human CHRM1 antagonism; inhibition, % at 3 µM; P11229; 360,000 compounds, 1.3% hits; CHO-K1 hM1, Fluo-8 calcium fluorescence, ACh EC80 antagonist;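 active means percent inhibition above its own plate's cutoff, namely the mean of that plate's compound wells plus 3 SD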;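 further: peak over basal fluorescence ratio during 140 s after agonist addition; 0% = ACh EC80 plus DMSO and 100% = DMSO alone without agonist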
M1 PAM: human CHRM1 positive allosteric modulation; CHO-K1 hM1, Fluo-8 calcium fluorescence, ACh EC20; 0% = ACh EC20, 100% = maximal ACh; 360,000 compounds, 0.088% hits; activation, % at 3 µM; in the data active means activation above about 19%, passing the limit was not always enough
TAAR1 ag: agonists of human TAAR1. Q96RJ0. CHO RD-HGA16 TAAR1, Fluo-8 calcium fluorescence; vehicle wells 0%, saturating PEA agonist 100%. activation, % at 3 µM. 360,000 compounds, 0.99% hits. AID 624467;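 active means activation above the mean activation of all test compounds in the run plus 3 SD, cut at about 38% in these data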
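Test system: RD-HGA16 (CHO) cells co-expressing Gα16 and hTAAR1 | Doses: Single dose, 3 µM | Schedule: 17-24 h seeding, 75 min 37 °C dye, 30 min RT | Evaluation: % activation from peak over basal fluorescence ratio, DMSO-to-PEA scaled | Technique: Kinetic Fluo-8 calcium fluorescence | Benchmarks: Low control DMSO, high control PEA (EC100)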
HTR2A ag: mouse HTR2A agonism via beta-arrestin recruitment. P35363. CHO-K1 mHTR2A beta-arrestin complementation, luminescence; percent of 30 µM serotonin response. AID 624169. activation, % at 7.6 µM. 360,000 compounds, 0.66% hits;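 active means activation above a run cutoff, the mean activation of all tested compounds plus 3 SD, cut at about 14% in these data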;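 further: 0% = plate median of compound wells and 100% = 30 µM serotonin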
TAAR1 ag confirm: human TAAR1 agonism, confirmed. shares compounds with TAAR1 ag. CHO RD-HGA16 TAAR1, Fluo-8 calcium fluorescence; scaled: DMSO 0%, maximal phenethylamine 100%. activation, % at 3 µM. 2,400 compounds, 82% hits. AID 651783;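 active means activation above a cutoff set at the run's mean compound activation plus 3 SD, cut at about 39% in these data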
Ga16 nonsel ag: counter-screen for TAAR1 agonists: nonselective agonists in parental cells | AID 651787 | 2,400 compounds, 50% hits | activation, % at 3 µM | shares compounds with TAAR1 ag | CHO-Ga16 parental, Fluo-8 calcium fluorescence; normalized to maximal ATP response, DMSO zero;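 active means activation above the run cutoff, the mean activation over all tested wells plus 3 SD, cut at about 12% in these data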;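 further: 0% = DMSO wells and 100% = maximal ATP response on the peak over basal ratio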
TAAR1 desens: counter-screen for human TAAR1 agonists: agonists that desensitize TAAR1; shares compounds with TAAR1 ag; CHO RD-HGA16 hTAAR1, Fluo-8 calcium, beta-PEA response inhibition; inhibition, % at 3 µM; 2,400 compounds, 46% hits;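 active means inhibition above the run cutoff, the mean inhibition of all test compounds plus 3 SD, cut at about 49% in these data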;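 further: beta-PEA stimulus applied at its EC80; loss of beta-PEA calcium signal after compound pretreatment read as receptor desensitization; 0% = DMSO with beta-PEA at EC80 and 100% = DMSO alone without agonist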
Ga16 nonsel ant: nonselective Ga16 antagonism, counter-screen; inhibition, % at 3 µM; CHO-Ga16 ATP-induced calcium, Fluo-8 fluorescence; shares compounds with TAAR1 ag; 2,400 compounds, 39% hits; AID 651952;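 active means inhibition above the plate's mean compound inhibition plus 3 SD, computed per plate, cut at about 22% in these data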;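 further: 0% = EC80 ATP with DMSO and 100% = DMSO wells without ATP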
* = called active by the depositor; . = no result shown. Hits are enriched below; roughly 3.9% of the tested compounds scored in any of these assays.

SMILES	CHRM1 agonist	TAAR1 antagonist	CHRM1 antagonist	M1 PAM	TAAR1 ag	HTR2A ag	TAAR1 ag confirm	Ga16 nonsel ag	TAAR1 desens	Ga16 nonsel ant
O=C(NCCc1ccccc1)C(=O)NCC1OCCN1S(=O)(=O)c1ccc([N+](=O)[O-])cc1 (configuration not stated)	-9	28	5	-3	47*	2	73*	2	22	9
CCN(CC)CCNC(=O)CNC(=O)c1nn(-c2ccc(OC)cc2OC)c(=O)c2ccccc12	-10	-4	-12	9	-1	1	.	.	.	.
CCN1CCc2nc3sc(C(=O)N4CCc5ccccc5C4)c(N)c3cc2C1	-10	14	-1	0	80*	-6	67*	4	12	13
CC(C)Nc1ncnc2c1ncn2[C@H]1CN(Cc2ccc(-c3ccccc3)cc2)C[C@@H](CO)O1	3	6	10	2	10	11	.	.	.	.
Cc1ccc(Nc2nc3ccccc3nc2Nc2c(C)n(C)n(-c3ccccc3)c2=O)cc1	-4	4	-6	9	0	-2	.	.	.	.
O=C(c1cccc(F)c1)N1CCN(S(=O)(=O)c2ccccc2)CC1	-4	3	-15	11	1	-1	.	.	.	.
O=C(NC(c1ccccc1)c1ccccc1)c1ccc(CO)cc1	-10	-22	-10	6	3	-7	.	.	.	.
CN(C(=O)CCc1nc(-c2ccccc2F)no1)c1ccccc1	-1	-19	-22	16	45*	2	6	7	4	2
CC(=O)Nc1sc(/C(C#N)=C/c2ccc(Cl)c(Cl)c2)nc1-c1ccc(C)cc1	8	81*	17	4	68*	4	42*	56*	76*	67*
O=C(NCCc1ccc([N+](=O)[O-])cc1)c1ccccc1	-3	-23	30	-12	2	-6	.	.	.	.
CC(C)c1ccc(N(CC(=O)NC2CCCCC2)C(=O)CCC(=O)Nc2ccccn2)cc1	-1	1	-11	9	-2	0	.	.	.	.
Cc1coc2c(C)c3oc(=O)c(CCC(=O)N4CCC(C(=O)NCCCC(=O)O)(c5ccccc5)CC4)c(C)c3cc12	-1	-17	-4	4	1	1	.	.	.	.
O=C(CCn1c(SCC(=O)NCc2ccco2)nc2ccccc2c1=O)NCCc1ccccc1	-3	10	-3	1	9	-5	.	.	.	.
CC(C)CC(N)c1csc(NC(=O)C(c2ccccc2)c2ccccc2)n1 (configuration not stated)	9	66*	-2	9	75*	10	75*	34*	73*	50*
CC(C)[C@H](NC(=O)c1ccccc1)C(=O)N1CCC[C@H]1C(=O)NCCc1ccccc1Cl	.	83*	.	.	80*	.	96*	4	93*	4
Cc1cc(C)nc(N2CCCC(C(=O)NCc3ccc4c(c3)OCO4)C2)n1 (configuration not stated)	-4	22	-7	4	4	-3	.	.	.	.
CCN(C(=O)Cc1c(C(=O)O)n(CC)c2ccccc12)c1cccc(C(F)(F)F)c1	-3	-4	-7	5	6	-2	.	.	.	.
O=C(NC1CCCCC1)N1CCCCCC1	-4	-15	-33	19	11	5	.	.	.	.
COCCNC(=O)C(c1ccncc1)N(Cc1ccccc1)C(=O)Cn1nnc2ccccc21 (configuration not stated)	-4	-1	-4	2	6	5	.	.	.	.
N#Cc1ccccc1NC(=O)CC1c2ccccc2Oc2ccccc21	-6	81*	-2	4	67*	0	106*	52*	100*	58*
COc1ccc(NS(=O)(=O)c2ccc(-n3nnc4ccccc43)c([N+](=O)[O-])c2)cc1	11	32	6	-4	52*	-15	72*	39*	50*	40*
CCC(=O)c1ccc(OC(=O)c2ccc(Br)o2)cc1	81*	84*	11	-12	123*	-3	76*	71*	64*	51*
CCCCC(O)(CCCC)C(=O)NN(C(=O)c1cccnc1Cl)c1ccccc1	-5	3	-11	10	-2	0	.	.	.	.
O=C1C=C(c2ccc(-c3ccccc3)cc2)C[C@@H](c2ccc(F)cc2)C1	1	4	9	-7	0	4	.	.	.	.
CC(C)c1ccc2nc3sc(C(=O)N4CCc5ccccc5C4)c(N)c3cc2c1	-5	20	-2	1	83*	-3	88*	31*	63*	40*
SMILES	CHRM1 agonist	TAAR1 antagonist	CHRM1 antagonist	M1 PAM	TAAR1 ag	HTR2A ag	TAAR1 ag confirm	Ga16 nonsel ag	TAAR1 desens	Ga16 nonsel ant
O=c1cnnc(Nc2cccc(F)c2)[nH]1	-4	37	2	-6	64*	-1	74*	0	48	12
O=C(Nc1ccccc1C(=O)NCCc1ccccc1)c1ccco1	-1	43	-2	0	60*	-1	69*	5	60*	24*
C=CC[C@@H](CC(=O)N(CCO)Cc1ccccc1)C(=O)NCCOC(=O)[C@@H](CC=C)Cc1ccc(F)cc1	1	-9	-6	2	5	-2	.	.	.	.
O=C(Cc1n[nH]c(=O)[nH]c1=O)N/N=C/c1cccc(O)c1	-3	-11	-8	3	60*	-1	60*	4	21	9
COCCOC(=O)C1=C(C)NC2=C(C(=O)CCC2)C1c1ccc(N(C)C)cc1 (configuration not stated)	-10	-10	-3	-1	4	-2	.	.	.	.
O=C(CNC(=O)c1nc[nH]c1C(=O)N1CCNCC1)OCc1ccccc1	-2	14	-3	4	0	-4	.	.	.	.
Cc1ccc(C)c(NC(=O)N2CCc3ccccc3C2)c1	-5	-5	14	-2	86*	4	73*	5	33	7
CCN(CC(=O)Nc1ccc(NC(C)=O)cc1)C(=O)c1oc2ccccc2c1C	2	-9	-27	12	3	2	.	.	.	.
CN1/C(=C\C(=O)COC(=O)c2ccccc2O)C(C)(C)c2ccccc21	-2	43	8	-7	2	-5	.	.	.	.

High-throughput results deposited in PubChem BioAssay by The Scripps Research Institute Molecular Screening Center.
